In ChEMBL document CHEMBL3414467, “Exploring the 7-oxo-thiazolo[5,4-d]pyrimidine core for the design of new human adenosine A3 receptor antagonists. Synthesis, molecular modeling studies and pharmacological evaluation” (Eur J Med Chem, 2015):

How the values were obtained:
[1] = molecular target: T1, Adenosine receptor A1 (Homo sapiens) (UniProt P30542); assay: Displacement of [3H]DPCPX from human adenosine A1 receptor expressed in CHO cell membranes at 1 uM incubated for 120 mins by scintillation counting method
T1 sequence (whole entry): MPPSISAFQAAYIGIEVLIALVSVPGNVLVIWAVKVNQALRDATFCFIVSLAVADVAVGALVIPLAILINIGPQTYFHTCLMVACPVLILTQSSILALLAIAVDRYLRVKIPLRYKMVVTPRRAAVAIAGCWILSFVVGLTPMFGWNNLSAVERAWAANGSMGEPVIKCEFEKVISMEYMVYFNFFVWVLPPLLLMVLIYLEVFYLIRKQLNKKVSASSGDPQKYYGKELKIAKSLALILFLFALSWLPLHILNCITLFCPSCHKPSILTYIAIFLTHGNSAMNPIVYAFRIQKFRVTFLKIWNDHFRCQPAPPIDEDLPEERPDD
Summary of the method: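 Membranes from hA1-CHO cells (50 μg protein/assay), pretreated with adenosine deaminase 2 IU/mL, 30 min at 37 °C. Incubated with 1 nM [3H]DPCPX in 50 mM Tris HCl pH 7.4 for 120 min at 25 °C. Nonspecific binding defined with 1 μM DPCPX. Test compounds at 1 μM, reported as percent inhibition. Separation by GF/B filtration; read by scintillation counting.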

[2] = molecular target: Adenosine receptor A2a (Homo sapiens) (UniProt P29274); assay: Displacement of [3H]ZM241385 from human adenosine A2A receptor expressed in CHO cell membranes at 1 uM incubated for 60 mins by scintillation counting method
Summary of the method: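 Membranes from hA2A-CHO cells (50 μg protein/assay), deaminase-treated. Incubated with 1 nM [3H]ZM241385 in 50 mM Tris HCl, 10 mM MgCl2, pH 7.4 for 60 min at 4 °C. Nonspecific binding defined with 1 μM ZM241385. Test compounds at 1 μM, reported as percent inhibition. Filter separation; scintillation counting.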

[3] = molecular target: T2, Adenosine receptor A2b (Homo sapiens) (UniProt P29275); assay: Antagonist activity against human adenosine A2B receptor expressed in CHO cells assessed as inhibition of NECA-induced cAMP production at 1 uM by scintillation counting method; type: functional, cell-based
T2 sequence (whole entry): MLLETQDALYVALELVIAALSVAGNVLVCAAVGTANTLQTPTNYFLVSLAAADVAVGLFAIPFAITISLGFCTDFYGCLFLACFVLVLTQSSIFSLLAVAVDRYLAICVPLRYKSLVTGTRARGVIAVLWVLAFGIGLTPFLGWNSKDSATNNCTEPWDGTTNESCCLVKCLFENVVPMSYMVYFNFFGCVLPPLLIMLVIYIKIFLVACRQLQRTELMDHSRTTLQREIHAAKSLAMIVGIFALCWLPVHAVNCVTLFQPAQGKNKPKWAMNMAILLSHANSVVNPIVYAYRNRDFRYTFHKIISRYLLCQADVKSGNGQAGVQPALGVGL
Summary of the method: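 hA2B-transfected CHO cells (1 × 10⁶ cells/assay) in buffered saline-glucose medium with 2 IU/mL adenosine deaminase and Ro 20-1724, preincubated 10 min at 37 °C, stimulated with 200 nM NECA; test compounds at 1 μM, reported as percent inhibition. Stopped with cold 6% TCA, ether-extracted; cAMP measured by competition binding with [3H]cAMP and beef adrenal binding protein.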

[4] = molecular target: T3, Adenosine receptor A3 (Homo sapiens) (UniProt P0DMS8); assay: Displacement of [125I]AB-MECA from human adenosine A3 receptor expressed in CHO cell membranes at 1 uM incubated for 120 mins by scintillation counting method
T3 sequence (whole entry): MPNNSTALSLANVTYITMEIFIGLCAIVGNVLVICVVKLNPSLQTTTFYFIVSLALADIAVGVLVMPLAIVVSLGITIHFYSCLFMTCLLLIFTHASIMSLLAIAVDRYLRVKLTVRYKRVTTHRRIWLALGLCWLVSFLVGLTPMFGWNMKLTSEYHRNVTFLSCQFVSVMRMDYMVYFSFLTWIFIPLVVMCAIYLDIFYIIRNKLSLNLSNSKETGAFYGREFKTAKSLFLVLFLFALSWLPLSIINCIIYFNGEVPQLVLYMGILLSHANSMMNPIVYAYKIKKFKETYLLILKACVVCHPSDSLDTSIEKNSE
Summary of the method: (§1)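 Membranes from hA3-CHO cells (50 μg protein/assay), pretreated with 2 IU/mL adenosine deaminase. Incubated with 0.5 nM [125I]AB-MECA in 50 mM Tris HCl, 10 mM MgCl2, 1 mM EDTA, pH 7.4, with six to eight compound concentrations; percent inhibition taken at 1 μM. Ki from IC50 by Cheng–Prusoff, means of four assays in duplicate.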

Adenosine receptor A3 [5] = molecular target: T4, Adenosine receptor A3 (Homo sapiens, UniProt P0DMS8); assay: Displacement of [125I]AB-MECA from human adenosine A3 receptor expressed in CHO cell membranes incubated for 120 mins by scintillation counting method; summary of the method: as §1
T4 sequence (P0DMS8 whole entry): T3 sequence (whole entry)

Adenosine receptor A3 [6] = molecular target: T4, Adenosine receptor A3; assay: Antagonist activity against human adenosine A3 receptor expressed in CHO cells assessed as blockade of Cl-IB-MECA-induced inhibition of forskolin-induced cAMP production by scintillation counting method; type: functional, cell-based
Summary of the method: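 hA3-transfected CHO cells (1 × 10⁶ cells/assay) in buffered medium pH 7.4 with 2 IU/mL adenosine deaminase and Ro 20-1724, preincubated 10 min at 37 °C; antagonists tested against 100 nM Cl-IB-MECA. Stopped with cold TCA; cAMP measured by [3H]cAMP competition binding with adrenal binding protein. IC50 from sigmoid nonlinear regression, mean of four experiments.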

Adenosine receptor A2a (Homo sapiens), sequence (P29274 whole entry): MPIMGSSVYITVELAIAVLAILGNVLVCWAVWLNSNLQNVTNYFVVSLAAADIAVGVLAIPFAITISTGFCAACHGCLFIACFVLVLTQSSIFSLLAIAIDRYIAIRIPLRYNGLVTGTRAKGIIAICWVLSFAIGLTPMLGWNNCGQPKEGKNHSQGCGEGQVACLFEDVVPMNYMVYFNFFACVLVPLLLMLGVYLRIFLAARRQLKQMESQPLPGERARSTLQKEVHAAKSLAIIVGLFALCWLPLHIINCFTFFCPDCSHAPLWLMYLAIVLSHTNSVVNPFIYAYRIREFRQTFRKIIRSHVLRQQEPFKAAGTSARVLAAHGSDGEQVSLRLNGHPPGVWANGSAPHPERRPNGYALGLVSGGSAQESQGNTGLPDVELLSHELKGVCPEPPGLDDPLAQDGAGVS

Structure (SMILES)	inhibition [1]	inhibition [2]	inhibition [3]	inhibition [4]	Ki (Adenosine receptor A3 [5])	IC50 (Adenosine receptor A3 [6])
Cc1nc2sc(Nc3ccc(Cl)cc3)nc2c(=O)[nH]1	33%	18%	1%	49%	–	–
CCOc1nc(C)nc2sc(Nc3cccc(OC)c3)nc12	3%	25%	1%	–	110 nM	–
Cc1nc2sc(Cc3ccccc3)nc2c(=O)[nH]1	11%	1%	1%	–	427 nM	–
CCOc1nc(C)nc2sc(Nc3ccccc3)nc12	2%	3%	1%	45%	–	–
Cc1nc2sc(-c3cccc(Cl)c3)nc2c(=O)[nH]1	24%	10%	1%	–	826 nM	–
CCOc1nc(C)nc2sc(-c3ccc(Cl)cc3)nc12	6%	9%	1%	10%	–	–
Cc1nc2sc(-c3cccc(C(F)(F)F)c3)nc2c(=O)[nH]1	1%	15%	17%	15%	–	–
Cc1cccc(-c2nc3c(=O)[nH]c(C)nc3s2)c1	1%	31%	1%	–	384 nM	–
Cc1cccc(Nc2nc3c(=O)[nH]c(C)nc3s2)c1	12%	8%	1%	–	450 nM	–
Cc1nc2sc(-c3ccc(F)cc3)nc2c(=O)[nH]1	1%	15%	17%	–	107 nM	–
COc1ccc(Nc2nc3c(=O)[nH]c(C)nc3s2)cc1	1%	1%	1%	36%	–	–
Cc1nc2sc(-c3cccs3)nc2c(=O)[nH]1	4%	1%	1%	–	248 nM	–
Cc1nc2sc(-c3ccc(C(=O)O)cc3)nc2c(=O)[nH]1	1%	1%	1%	1%	–	–
Cc1nc2sc(Nc3ccccc3)nc2c(=O)[nH]1	24%	14%	1%	45%	–	–
Cc1nc2sc(-c3ccco3)nc2c(=O)[nH]1	37%	1%	2%	20%	–	–
Cc1nc2sc(-c3ccc(O)cc3)nc2c(=O)[nH]1	1%	1%	1%	15%	–	–
Cc1ccc(-c2nc3c(=O)[nH]c(C)nc3s2)cc1	17%	2%	3%	–	33 nM	–

Structure (SMILES)	inhibition [1]	inhibition [2]	inhibition [3]	inhibition [4]	Ki (Adenosine receptor A3 [5])	IC50 (Adenosine receptor A3 [6])
Cc1nc2sc(-n3ccnc3)nc2c(=O)[nH]1	1%	1%	1%	8%	–	–
Cc1nc2sc(Nc3ccc(Cl)c(Cl)c3)nc2c(=O)[nH]1	30%	16%	1%	25%	–	–
Cc1nc2sc(-c3cccc(F)c3)nc2c(=O)[nH]1	1%	1%	1%	–	109 nM	–
CCOc1nc(C)nc2sc(-c3ccc(C)cc3)nc12	1%	1%	1%	5%	–	–
Cc1ccc(Nc2nc3c(=O)[nH]c(C)nc3s2)cc1	20%	18%	1%	47%	–	–
Cc1nc2sc(-c3ccncc3)nc2c(=O)[nH]1	1%	1%	1%	15%	–	–
Cc1nc2sc(-n3cccc3)nc2c(=O)[nH]1	1%	9%	3%	–	227 nM	–
Cc1nc2sc(-c3ccccc3)nc2c(=O)[nH]1	11%	1%	1%	–	85 nM	221 nM
CCOc1nc(C)nc2sc(-c3ccccc3)nc12	11%	1%	1%	6%	–	–
COc1cccc(Nc2nc3c(=O)[nH]c(C)nc3s2)c1	8%	1%	1%	–	113 nM	–
Cc1nc2sc(Nc3cccc(Cl)c3)nc2c(=O)[nH]1	44%	21%	1%	48%	–	–
Cc1nc2sc(-c3cccnc3)nc2c(=O)[nH]1	1%	1%	1%	33%	–	–
Cc1nc2sc(-c3ccc(C(F)(F)F)cc3)nc2c(=O)[nH]1	1%	37%	1%	32%	–	–
COc1ccc(-c2nc3c(=O)[nH]c(C)nc3s2)cc1	10%	1%	3%	–	38 nM	–
COc1cccc(-c2nc3c(=O)[nH]c(C)nc3s2)c1	1%	12%	4%	28%	–	–
Cc1nc2sc(-c3ccc(Cl)cc3)nc2c(=O)[nH]1	1%	1%	1%	–	18 nM	42 nM
